Measurements taken from ChEMBL document CHEMBL1138178, “Identification of novel parasitic cysteine protease inhibitors by use of virtual screening. 2. The available chemical directory” (J Med Chem, 2006).
Where a SMILES comes first, the peptide text is derived from it. The star is where a group is joined. Cbz = O=C(OCc1ccccc1)*; OBn = c1ccc(CO*)cc1

Experiments:
[1] = target: T1, Falcipain 2 (Plasmodium falciparum, UniProt Q9N6S8); experiment: Inhibition of falcipain2
T1 sequence (Q9N6S8 whole entry): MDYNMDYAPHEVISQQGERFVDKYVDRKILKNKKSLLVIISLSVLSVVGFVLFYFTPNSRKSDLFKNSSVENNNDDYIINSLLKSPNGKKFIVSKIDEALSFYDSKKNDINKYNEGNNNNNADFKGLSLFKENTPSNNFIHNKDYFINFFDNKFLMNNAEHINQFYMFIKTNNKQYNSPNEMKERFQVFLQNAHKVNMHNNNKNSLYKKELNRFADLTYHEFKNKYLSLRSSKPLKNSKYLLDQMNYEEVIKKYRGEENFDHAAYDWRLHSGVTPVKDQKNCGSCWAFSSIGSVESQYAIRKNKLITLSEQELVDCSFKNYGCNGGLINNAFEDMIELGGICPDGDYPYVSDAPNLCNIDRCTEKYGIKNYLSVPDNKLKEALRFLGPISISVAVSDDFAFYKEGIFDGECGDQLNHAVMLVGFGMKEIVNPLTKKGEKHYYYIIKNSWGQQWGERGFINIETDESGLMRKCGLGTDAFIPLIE

[2] = target: T2, Cysteine protease falcipain-3 (Plasmodium falciparum, UniProt Q9NBA7); experiment: Inhibition of falcipain3
T2 sequence (Q9NBA7 whole entry): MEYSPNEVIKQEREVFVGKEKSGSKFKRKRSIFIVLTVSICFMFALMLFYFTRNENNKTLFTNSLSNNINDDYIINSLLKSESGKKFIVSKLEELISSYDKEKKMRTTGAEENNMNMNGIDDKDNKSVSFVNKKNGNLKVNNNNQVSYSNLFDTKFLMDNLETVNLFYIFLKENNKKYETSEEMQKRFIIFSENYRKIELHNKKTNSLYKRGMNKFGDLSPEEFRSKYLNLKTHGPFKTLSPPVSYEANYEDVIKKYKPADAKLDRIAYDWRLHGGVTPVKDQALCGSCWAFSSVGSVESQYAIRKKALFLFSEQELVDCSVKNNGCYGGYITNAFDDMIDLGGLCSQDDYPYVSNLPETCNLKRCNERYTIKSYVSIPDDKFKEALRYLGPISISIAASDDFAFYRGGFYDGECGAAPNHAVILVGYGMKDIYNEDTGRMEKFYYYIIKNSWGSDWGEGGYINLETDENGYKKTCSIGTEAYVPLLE

[3] = target: T3, Cysteine protease (Leishmania donovani, UniProt Q95WR6); experiment: Inhibition of Leishmania donovani cysteine protease
T3 sequence (Q95WR6 whole entry): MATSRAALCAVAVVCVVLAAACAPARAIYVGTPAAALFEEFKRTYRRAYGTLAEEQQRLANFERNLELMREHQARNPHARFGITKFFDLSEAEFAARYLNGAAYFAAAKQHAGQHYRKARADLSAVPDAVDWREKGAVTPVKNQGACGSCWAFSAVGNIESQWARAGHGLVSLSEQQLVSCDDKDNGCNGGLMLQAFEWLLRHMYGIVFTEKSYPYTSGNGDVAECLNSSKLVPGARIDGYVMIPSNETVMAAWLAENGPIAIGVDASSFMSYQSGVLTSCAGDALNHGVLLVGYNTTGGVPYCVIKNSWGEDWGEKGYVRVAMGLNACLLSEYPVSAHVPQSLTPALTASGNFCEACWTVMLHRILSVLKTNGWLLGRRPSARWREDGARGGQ
How it was run: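 Major cysteine protease purified from L. donovani promastigotes on Con A Sepharose; buffer 100 mM sodium acetate pH 5.5, 10 mM DTT, 0.1% Triton X-100, 1 mM EDTA; enzyme preincubated with compounds (DMSO stock) 10 min at 37 °C; Z-Phe-Arg-AMC at 10 µM final; 30 min at 37 °C; released AMC read fluorometrically.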

[4] = system: Plasmodium falciparum; experiment: Antimalarial activity against Plasmodium falciparum W2; format: functional, organism-based
How it was run: (§1)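 Sorbitol-synchronized chloroquine-resistant W2 P. falciparum at 1% parasitemia, 2% hematocrit, RPMI-1640 with 10% human serum, 3% O2/6% CO2/91% N2; compounds from DMSO (max 0.1%) for 48 h; fixed in 1% formaldehyde 48 h, stained with 1 nM YOYO-1 in 0.1% Triton X-100; parasitemia by flow cytometry; IC50 from percent control parasitemia versus concentration.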

[5] = system: Leishmania donovani; experiment: Antileishmanial activity against Leishmania donovani promastigotes; format: functional, organism-based
[6] = system: Vero; experiment: Cytotoxicity against Vero cells; format: functional, cell-based; conditions: Chlorocebus sabaeus
How it was run: (§2)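 VERO monkey kidney fibroblast cells tested simultaneously with antileishmanial screen; cytotoxicity read by neutral red assay; IC50 computed from growth inhibition curve.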

[7] = system: Vero; experiment: Cytotoxicity against Vero cells up to 50 uM; format: functional, cell-based, Chlorocebus sabaeus; how it was run: as §2
[8] = system: Plasmodium falciparum; experiment: Antimalarial activity against Plasmodium falciparum W2 up to 20 uM; format: functional, organism-based; how it was run: as §1
[9] = Leishmania donovani, read-out: IC50

Row | IC50 [1] [µM] | IC50 [2] [µM] | IC50 [4] [µM] | Compound | other results
1 | 14.3 | 49.2 | – | COC(=O)c1ccsc1NC(=O)CN1CCN(S(=O)(=O)c2ccc(Cl)cc2)CC1 | –
2 | 10.4 | > 50 | – | COC(=O)c1sccc1NC(=O)CC(=O)Nc1ccsc1C(=O)OC | –
3 | – | – | – | O=C(N[C@@H](COCc1ccccc1)C(=O)ON1C(=O)CCC1=O)OCc1ccccc1 | IC50 [3]: 23.5 µM
4 | – | – | 2.6 | Cc1nc(NCCCn2ccnc2)cc(-c2cncc(-c3ccc(F)cc3)c2)n1 | IC90 ([5]; Leishmania donovani): 85 µM; IC50 [5, 9]: 41.2 µM; IC50 [6]: 41.2 µM
5 | – | – | 20 | Cn1c(CSCC(=O)Nc2ccccc2)nnc1SCC(=O)Nc1ccccc1 | IC50 [7]: Non-toxic; IC50 [5]: Not Active
6 | – | – | 2.8 | COc1ccc(-c2cncc(-c3cc(NCCCn4ccnc4)nc(C)n3)c2)cc1 | –
7 | – | – | > 2.5 | O=C(CSCc1c(F)cccc1Cl)NCCSCc1ccco1 | IC50 [7]: Non-toxic; IC50 [5, 9]: 107 µM
8 | 1.6 | > 50 | – | Cc1cccc(NC(=O)Cn2c(O)c(/N=N/C(=O)C(=O)NCc3ccccc3)c3ccccc32)c1 | –
9 | 1.4 | 11.4 | – | O=S(=O)(NCc1ccco1)c1ccc2c(c1)Cc1cc(S(=O)(=O)NCc3ccco3)ccc1-2 | –
10 | – | – | 20 | Cn1c(CSc2ccnc3cc(Cl)ccc23)nnc1SCC(=O)N1CCOCC1 | IC50 [7]: Non-toxic; IC50 [5]: Not Active
11 | – | – | – | CCOC(=O)C1CCN(S(=O)(=O)c2ccc(CNC(=O)c3ccccc3)s2)CC1 | IC50 [8]: Not Active; IC50 [7]: Non-toxic; IC50 [5, 9]: 50.4 µM
12 | 15.3 | 18.8 | – | O=C(CCSSCCC(=O)NCc1ccccc1)NCc1ccccc1 | –
13 | – | – | 0.94 | c1ccc(-c2nc(NCCCn3ccnc3)cc(-c3cccnc3)n2)cc1 | IC90 ([5]; Leishmania donovani): 56.1 µM; IC50 [5, 9]: 12.6 µM; IC50 [6]: 40.7 µM
14 | – | – | – | O=C(CNC(=O)OCc1ccccc1)N[C@@H](Cc1ccccc1)C(=O)OCc1ccccc1 (Cbz-Gly-Phe-OBn) | IC50 [3]: 31.4 µM
15 | – | – | 3.9 | O=C(COCC(=O)N/N=C/CCc1ccccc1)N/N=C/CCc1ccccc1 | IC50 [7]: Non-toxic; IC50 [5]: Not Active
16 | 4.6 | > 50 | – | CCCc1cc(O)nc(SCC(=O)NCCSCc2ccco2)n1 | –
17 | 47.8 | 56.6 | – | O=S(=O)(Cc1ccc(Cl)cc1)Cc1nc(-c2ccsc2)no1 | –
18 | – | – | 0.13 | c1ccc(-c2nc(NCCCn3ccnc3)cc(-c3ccncc3)n2)cc1 | IC50 [7]: Non-toxic; IC90 ([5]; Leishmania donovani): 98.2 µM; IC50 [5, 9]: 50.5 µM
19 | 13.2 | > 50 | – | Cc1nc(C)nc(N(CCS(=O)(=O)c2ccccc2)CCS(=O)(=O)c2ccccc2)n1 | –
20 | – | – | 0.44 | Brc1cncc(-c2cc(NCCCn3ccnc3)nc(-c3ccccc3)n2)c1 | IC90 ([5]; Leishmania donovani): 15.4 µM; IC50 [5, 9]: 7.8 µM; IC50 [6]: 32.2 µM
21 | – | – | – | O=S(=O)(NCCSCc1ccco1)c1cc(S(=O)(=O)c2ccccc2)cs1 | IC50 [8]: Not Active; IC50 [7]: Non-toxic; IC50 [5, 9]: 54.1 µM
22 | 3.4 | > 50 | – | CCCS(=O)(=O)c1cscc1NC(=O)CSCCS(=O)(=O)c1ccc(Cl)cc1 | –
23 | – | – | – | O=C(CS(=O)(=O)c1ccc(Cl)cc1)NCCS(=O)(=O)c1ccccc1 | IC50 [3]: 24.9 µM

Row | IC50 [1] [µM] | IC50 [2] [µM] | IC50 [4] [µM] | Compound | other results
24 | – | – | 9.5 | C[C@@H](C(=O)NCCS(=O)(=O)c1ccc(Br)cc1)S(=O)(=O)c1ccccc1 | IC50 [5]: Not Active; IC50 [6]: 48.4 µM
25 | 13.8 | 31.2 | 9.5 | CCOC(=O)c1c2cc(OCC(=O)NCc3ccco3)ccc2n2ccccc12 | –
26 | – | 0.075 | – | CC(C)C[C@H](NC(=O)[C@H]1O[C@@H]1C(=O)O)C(=O)NCCCCN=C(N)N [E-64] | –
27 | 10.8 | 38.5 | – | O=C(Cn1nnc(-c2ccccc2)n1)NNC=NOCc1c(F)cccc1Cl | –
28 | – | – | – | N=C(N)c1ccc(OCCCCCOc2ccc(C(=N)N)cc2)cc1 [PENTAMIDINE] | IC90 ([5]; Leishmania donovani): 8.3 µM; IC50 [5, 9]: 2.5 µM
29 | 54.3 | > 50 | – | Cc1csc(Cn2nc(CC(=O)N/N=C/c3ccccc3)c3ccccc3c2=O)n1 | –
30 | 5.4 | 37.7 | – | O=S(=O)(c1ccc(-c2ccc(S(=O)(=O)N3CCOCC3)s2)s1)N1CCOCC1 | –
31 | 50 | > 50 | – | N=C(CS(=O)(=O)Cc1ccc(F)cc1)NOC(=O)c1cccs1 | –
32 | – | – | – | C[C@@H]1[C@H](O)[C@@H](C)/C=C/C=C/C=C/C=C/C=C/C=C/C=C/[C@H](O[C@@H]2O[C@H](C)[C@@H](O)[C@H](N)[C@@H]2O)C[C@@H]2O[C@](O)(C[C@@H](O)C[C@@H](O)[C@H](O)CC[C@@H](O)C[C@@H](O)CC(=O)O[C@H]1C)C[C@H](O)[C@H]2C(=O)O [AMPHOTERICIN B] | IC90 ([5]; Leishmania donovani): 0.3 µM; IC50 [5, 9]: 0.04 µM
33 | – | – | 6 | O=S(=O)(c1ccc2c(c1)C(=NO)c1cc(S(=O)(=O)N3CCOCC3)ccc1-2)N1CCOCC1 | IC50 [7]: Non-toxic; IC90 ([5]; Leishmania donovani): 81 µM; IC50 [5, 9]: 52.7 µM
34 | – | – | – | O=C(CSc1nc2ccccc2o1)NCCSCc1ccco1 | IC50 [3]: 43 µM
35 | – | – | 20 | CSc1cc(CSc2ccc(Cl)cc2)nc(-c2ccccn2)n1 | IC50 [7]: Non-toxic; IC90 ([5]; Leishmania donovani): 106 µM; IC50 [5, 9]: 50 µM
36 | – | – | 11.5 | COc1ccc(-c2cncc(-c3cc(NCc4ccco4)nc(C)n3)c2)cc1 | IC50 [7]: Non-toxic; IC50 [5]: Not Active
37 | – | – | 16.6 | Cn1c(CSCC(=O)Nc2ccccc2)nnc1SCC(=O)Nc1cccc(Cl)c1 | IC50 [7]: Non-toxic; IC50 [5]: Not Active
38 | 52.3 | > 50 | – | O=C(CSc1nnc(O)n1Cc1ccco1)c1ccc2c(c1)OCCO2 | –
39 | – | – | – | CC(=O)N[C@@H](CC(C)C)C(=O)N[C@@H](CC(C)C)C(=O)N[C@H](C=O)CCCNC(=N)N [LEUPEPTIN] | IC50 [3]: 0.01 µM
40 | – | – | – | COc1ccc(-c2ccnc(SCC(=O)NCCSCc3ccco3)n2)cc1 | IC50 [8]: Not Active; IC50 [7]: Non-toxic; IC50 [5, 9]: 79.4 µM
41 | – | – | 20 | O=C(NCc1ccncc1)c1ccc(-c2cnn(Cc3ccccc3)c2)nc1 | –
42 | 19 | 34 | – | Cc1ccc(S(=O)(=O)NC(=O)NCC2CCN(S(=O)(=O)c3ccccc3)CC2)cc1 | –
43 | 2.9 | > 50 | – | Cc1ccc(S(=O)(=O)N(C)C)cc1NS(=O)(=O)c1ccc(-c2ccon2)s1 | –
44 | – | – | – | COC(=O)c1sccc1NC(=O)CSCc1ccc(Cl)cc1 | IC50 [8]: Not Active; IC50 [7]: Non-toxic; IC50 [5, 9]: 45 µM
45 | 6.5 | > 50 | – | Cn1c(O)c(/N=N/C(=O)CCCCC(=O)/N=N/c2c(O)n(C)c3ccccc23)c2ccccc21 | –

Row | Compound | IC50 [1] [µM] | IC50 [2] [µM] | IC50 [4] [µM] | other results
46 | C[C@@H]1CC[C@H]2[C@@H](C)C(=O)O[C@@H]3O[C@@]4(C)CC[C@@H]1[C@]32OO4 [ARTEMISININ] | – | – | 0.008 | –
